The structures appear in SMILES notation. Converted amounts (≈) assume the structure as drawn. The source made the active and inactive calls. The calls are words filed in the database; no cut-off is given here.

Data set [1] in a line: Inhibition of human gamma-secretase expressed in HEK293 cells using Notch1-VP16-Gal4 as substrate after 24 hrs by Bright-Glo luciferase reporter gene assay. Format: cell-based. To be noted: HEK293, 24 h. Summed up: (§1)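 HEK293 cells transiently transfected with human SPPL2a, VP16-TNFα(aa1-76)-NTF substrate and Gal4-luciferase reporter (SPPL2a), or human Notch1-VP16-Gal4 plus Gal4-luciferase reporter relying on endogenous γ-secretase.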
For orientation: A reporter such as luciferase makes a cellular process visible.

Data set [2] deals with T1, Signal peptide peptidase-like 2A (Homo sapiens, UniProt Q8TCT8).
T1 sequence (Q8TCT8 whole entry): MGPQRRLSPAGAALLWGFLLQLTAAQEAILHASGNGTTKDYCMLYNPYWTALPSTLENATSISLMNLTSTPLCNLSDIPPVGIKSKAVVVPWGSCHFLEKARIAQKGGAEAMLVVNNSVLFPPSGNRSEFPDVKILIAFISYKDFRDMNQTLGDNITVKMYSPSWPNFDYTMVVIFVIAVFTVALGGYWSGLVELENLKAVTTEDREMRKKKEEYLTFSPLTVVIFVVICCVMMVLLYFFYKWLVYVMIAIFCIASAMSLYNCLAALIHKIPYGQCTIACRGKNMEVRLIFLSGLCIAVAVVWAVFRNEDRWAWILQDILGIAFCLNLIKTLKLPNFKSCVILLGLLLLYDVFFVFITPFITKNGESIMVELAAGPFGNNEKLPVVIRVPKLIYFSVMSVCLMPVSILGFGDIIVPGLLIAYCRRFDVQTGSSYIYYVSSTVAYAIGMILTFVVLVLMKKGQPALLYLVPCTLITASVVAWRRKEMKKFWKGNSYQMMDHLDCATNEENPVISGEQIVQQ
Description: Inhibition of human SPPL2a expressed in HEK293 cells using GAL4-VP16 fusedTNFalpha (1 to 76)-NTF as substrate after 24 hrs by Bright-Glo luciferase reporter gene assay. Format: cell-based. Summed up:
as §1

A short description of data set [3]: Selectivity ratio of IC50 for human gamma-secretase expressed in HEK293 cells to IC50 for human SPPL2a expressed in HEK293 cells. Summed up: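 HEK293 transiently transfected: SPPL2a arm with human SPPL2a, VP16-TNFα(aa1-76)-NTF and Gal4-luciferase; γ-secretase arm with human Notch1-VP16-Gal4 plus reporter (endogenous γ-secretase). Compound added 3 h after plating, 10 μM–0.3 nM final, triplicate, 24 h at 37 °C; luminescence read. IC50 from concentration vs normalised luminescence; ratio of the two IC50s.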

Data set [4] concerns Rattus norvegicus. Kind of data set: Dose normalized AUC in Wistar rat at 10 mg/kg, po bid by LC/MS/MS analysis. In kind it is ADME, organism-based. The following applies: in vivo.
Data set [5] relates to Mus musculus. Kind of data set: In vivo inhibition of mouse gamma-secretase assessed as effect on Hes1 mRNA level in jejunum at 100 mg/kg, po administered as single dose by RT-PCR method. Format: organism-based. The procedure, abridged: (§2)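 Thymus and jejunum excised into RNALater, 4 °C overnight, washed, frozen at −80 °C; total RNA from 10 mg tissue by MagNA Pure LC; Hes1 measured by TaqMan real-time PCR; significance by two-tailed heteroscedastic Student's t-test.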

Data set [6] relates to Mus musculus. Description: In vivo inhibition of SPPL2a in mouse assessed as increase in CD74/p8 accumulation in splenocytes at 100 mg/kg, po administered as single dose measured after 4 hrs by Western blot method. Format: functional, organism-based. On the technique in general: Immunoblotting shows a protein as a band on a membrane.
Data set [7] concerns Mus musculus. Kind of data set: In vivo inhibition of SPPL2a in mouse assessed as increase in CD74/p8 accumulation in splenocytes at 10 to 100 mg/kg, po administered as single dose measured after 4 hrs by Western blot method. Format: functional, organism-based.
Data set [8] can be described thus: Inhibition of human SPP expressed in human U2OS cells using EGFP-labeled EnvSigSeq-SEAP as substrate after 24 hrs by Hoechst staining based high content imaging assay. In kind it is cell-based. The procedure, abridged: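 Stable U-2 OS lines expressing human SPPL2a, SPPL2b or SPP constitutively (mouse SPPL2a line analogous, mouse TNFα(aa1-77)-NTF-EGFP-NLS) with doxycycline-inducible EGFP substrate. 3000 cells/well, 3−4 h, then 11-point inhibitor 100 μM to 1 nM, 0.9% DMSO, 5 μg/mL doxycycline, 24 h 37 °C. PFA fixed, Hoechst nuclei; nuclear minus cytoplasmic EGFP intensity; inhibition vs 0.5 μM reference and DMSO; IC50 by nonlinear regression.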

Data set [9] relates to Mus musculus. Kind of data set: In vivo inhibition of mouse gamma-secretase assessed as effect on Hes1 mRNA level in thymus at 100 mg/kg, po administered as single dose by RT-PCR method. Format: organism-based. The procedure, abridged:
as §2

Data set [10] can be described thus: Equilibrium solubility of the compound at pH 6.8 after 24 hrs by saturation shake flask based UV-HPLC method. In kind it is physicochemical. To be noted: buffer.
Data set [11] can be described thus: Octanol-buffer partition coefficient, log P of the compound by LC/MS/MS based shake flask method. Format: physicochemical.
The subject of data set [12] is Rattus norvegicus. Kind of data set: Dose normalized AUC in Sprague-Dawley rat at 3 mg/kg, po by LC/MS/MS analysis. Format: ADME, organism-based. To be noted: in vivo. The procedure, abridged:
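Female Sprague−Dawley rats catheterized (femoral artery/vein); cassette oral dosing 3 mg/kg per compound as aqueous Tween 80/CMC-Na suspension (0.5/0.5/99), 48 h after iv dose; arterial blood sampled over time into EDTA tubes; LC-MS/MS with QC acceptance 70−130%; noncompartmental PK.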

Data set [13] is described as follows: Oral bioavailability in Sprague-Dawley rat at 1 mg/kg by LC/MS/MS analysis. Format: ADME, organism-based. The following applies: in vivo.
Data set [14] deals with T2, Signal peptide peptidase-like 2A (Mus musculus, UniProt Q9JJF9).
T2 sequence (Q9JJF9 whole entry): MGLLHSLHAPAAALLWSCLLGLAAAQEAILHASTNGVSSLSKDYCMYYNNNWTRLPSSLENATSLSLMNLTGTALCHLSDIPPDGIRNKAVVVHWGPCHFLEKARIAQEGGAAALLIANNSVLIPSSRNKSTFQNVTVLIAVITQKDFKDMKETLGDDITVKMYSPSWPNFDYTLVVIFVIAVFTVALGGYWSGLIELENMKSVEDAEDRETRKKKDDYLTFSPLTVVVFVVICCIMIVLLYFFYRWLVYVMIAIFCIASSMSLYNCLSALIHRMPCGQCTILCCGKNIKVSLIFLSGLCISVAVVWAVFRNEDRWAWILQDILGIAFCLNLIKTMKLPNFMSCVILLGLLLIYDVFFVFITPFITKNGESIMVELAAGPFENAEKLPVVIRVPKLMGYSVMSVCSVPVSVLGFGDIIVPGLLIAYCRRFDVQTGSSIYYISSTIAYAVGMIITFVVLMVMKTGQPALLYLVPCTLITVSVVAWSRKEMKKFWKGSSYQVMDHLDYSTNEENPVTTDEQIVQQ
Kind of data set: Inhibition of mouse SPPL2a in A20 cells assessed as CD74/p8 accumulation by flow cytometry. In kind it is cell-based.

A short description of data set [15]: Clearance in Sprague-Dawley rat at 1 mg/kg, iv by LC/MS/MS analysis. Format: ADME, organism-based. To be noted: in vivo. The procedure, abridged: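 Female Sprague−Dawley rats with femoral artery and vein catheters implanted 96−120 h beforehand; cassette dosing iv 1 mg/kg per compound in NMP/PEG200 (30:70); arterial blood into EDTA tubes at several times, frozen; LC-MS/MS vs standard curve with QCs within 70−130%; noncompartmental analysis.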

A short description of data set [16]: Clearance in Balb/c mouse at 5 mg/kg, iv by LC/MS/MS analysis. In kind it is ADME, organism-based. To be noted: in vivo.
Data set [17] deals with T2, Signal peptide peptidase-like 2A. Kind of data set: Inhibition of SPPL2a in mouse whole blood assessed as increase in CD74/p8 accumulation after 5.5 hrs by Western bot method. Summed up: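 Mouse whole blood (200 μL) with compound from 20× stock, 0.5% DMSO final, 5.5 h at 37 °C, 5% CO2 with rotation. RBC lysis, washes, lysis in Tris pH 6.8/Triton/deoxycholate buffer; Western blot with rat anti-mouse CD74 (In-1); p8 band intensity normalized to CD74 full-length/β-actin for dose response.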

By IC50 is commonly meant the concentration at which inhibition is half-maximal. In turn, `Cc1ccc(NC(=O)C[C@@H](C)C(=O)N[C@@H]2C(=O)N3CCCN3Cc3ccccc32)cc1` came in with a concentration for half-maximal inhibition (IC50) in data set [1] of 27 nM.
For the compound `CC(C)C[C@H](NC(=O)OCc1ccccc1)C(=O)N[C@@H](CC(C)C)C(=O)NCC(=O)CNC(=O)[C@H](CC(C)C)NC(=O)[C@H](CC(C)C)NC(=O)OCc1ccccc1`, the IC50 was more than 10000 nM in data set [1] and 6 nM in data set [2]. In addition, the “Ratio IC50” value in data set [3] is more than 1666.
Compound `C[C@H](NC(=O)[C@@H](O)c1cc(F)cc(F)c1)C(=O)N[C@@H]1C(=O)N(C)c2ccccc2-c2ccccc21` gave an AUC/dose in the data set on Rattus norvegicus [4] of 63 nM·h. In addition, the Activity entry in the data set with Mus musculus [5] and in the data set with Mus musculus [9] was “Toxic” in each case. Moreover, the outcome with Mus musculus [6] and in the data set on Mus musculus [7] was Active. In addition, the IC50 in data set [1] was less than 0.3 nM; in data set [2] it was 10 nM; in [8], 50 nM. Moreover, the “Ratio IC50” value in data set [3] is listed as less than 1.
Take `C[C@H](CC(=O)Nc1cc(F)cc(F)c1)C(=O)N[C@@H]1C(=O)N2CCCN2Cc2ccccc21`: the IC50 in data set [1] is 17 nM; in [2], 5 nM. Further, in [3], the “Ratio IC50” value was found to be 3.
Take `C[C@H](CC(=O)Nc1ccccc1C(F)(F)F)C(=O)N[C@@H]1C(=O)N2CCCN2Cc2ccccc21`: the values for the IC50 in data set [1] and in [2] were more than 10000 nM and 2850 nM, respectively. The “Ratio IC50” value in [3] was more than 3.
By thermodynamic solubility is commonly meant the concentration in solution at equilibrium with solid. With `Cc1ncccc1NC(=O)C[C@@H](C)C(=O)N[C@@H]1C(=O)N2CCCN2Cc2ccccc21`, in data set [10], the thermodynamic solubility at 24 h was more than 1000 µM. Besides, the IC50 in data set [1] is more than 10000 nM; in data set [2], 1020 nM.
As for `Cc1cccc(NC(=O)C[C@@H](C)C(=O)N[C@@H]2C(=O)N3CCCN3Cc3ccccc32)c1`, the figures for the IC50 in data set [1] and in data set [2] were 610 nM and 70 nM, respectively. Further, in [3], the “Ratio IC50” value is 9.
Usually logP stands for a log measure of how a compound divides between an organic and an aqueous phase. As a reminder, the bioavailability is dose-corrected exposure relative to a reference, in per cent. Read a low bioavailability as poor availability. For orientation: clearance means a measure of how efficiently the substance is removed, as volume per time. Read a low clearance as a low capacity for elimination. The compound `Cc1ncc(F)cc1NC(=O)C[C@@H](C)C(=O)N[C@@H]1C(=O)N2CCCN2Cc2ccccc21` yielded a logP in [11] of 1.7. Besides, the AUC/dose in the data set with Rattus norvegicus [12] stood at 157 nM·h. The bioavailability in [13] was 100%. Further, the solubility (thermodynamic) at 24 h in [10] is more than 1000 µM. Besides, the IC50 was determined as 97 nM in data set [14], 50 nM in [17], 8200 nM in data set [1] and 44 nM in data set [2]. Besides, the clearance in data set [15] worked out at 34 mL/min/kg; in [16] it was 32 mL/min/kg.
The compound `Cc1ncc(F)cc1NC(=O)C[C@@H](C)C(=O)N[C@@H]1C(=O)N2CCCN2C(=O)c2ccccc21` displayed a logP in [11] of 0.9. The IC50 in [1] was more than 10000 nM.
In [11], `Cc1ncc(F)cc1NC(=O)C[C@@H](C)C(=O)N[C@@H]1C(=O)N2CCCN2Cc2c(F)cccc21` registered a logP of 2.1. This compound registered an AUC/dose in the data set on Rattus norvegicus [12] of 1522 nM·h. Moreover, the bioavailability in [13] came to 54%. This compound also showed a thermodynamic solubility at 24 h in [10] of 257 µM (≈ 118 µg/mL). Moreover, the IC50 in [14] amounted to 121 nM; in data set [1], 7800 nM; in data set [2], 76 nM. In [15], the clearance came to 15 mL/min/kg.
Take `Cc1ncc(F)cc1NC(=O)C[C@H](C(=O)N[C@@H]1C(=O)N2CCCN2C(=O)c2ccccc21)C1CC1`: the logP in data set [11] is 1.6. Further, the IC50 was 496 nM in [14] and more than 10000 nM in [1].

Source of the values: ChEMBL document CHEMBL4043282, “Discovery of the First Potent, Selective, and Orally Bioavailable Signal Peptide Peptidase-Like 2a (SPPL2a) Inhibitor Displaying Pronounced Immunomodulatory Effects In Vivo” (J Med Chem, 2018).
